Measurements: ChEMBL document CHEMBL4368914, “Tricyclic Indazoles-A Novel Class of Selective Estrogen Receptor Degrader Antagonists” (J Med Chem, 2019)
Values after ≈ are worked out from the molar mass of the structure shown.

Experiments:
[1] = Intrinsic clearance in rat hepatocytes assessed per million cells; format: ADME, cell-based, Hepatocyte; conditions: read-out: CLH
Procedure, shortened: (§1)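 Rate of metabolism (µl/min/10⁶ cells) measured from DMSO stock in isolated hepatocytes diluted to 1x10⁶ cells/mL.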

[2] = Stability in pH 10 deuterated buffer assessed as compound remaining after 8 days by 1H NMR spectroscopy; format: physicochemical; conditions: pH 10, 192 h
Procedure, shortened: (§2)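 Compound diluted from a 25 mM DMSO-d6 stock to a final 1 mM in each deuterated buffer. Followed by ¹H NMR (500 MHz, water suppression, 64 scans) and LC-MS at 0, 24, 72 and 192 h (8 days).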

[3] = Apparent permeability in human Caco2 cells at 10 uM; format: ADME, cell-based; conditions: Caco-2
Procedure, shortened: (§3)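 Compound at 10 μM incubated on cultured Caco-2 or MDCK cells. Permeability was measured apical-to-basolateral and basolateral-to-apical, and efflux ratio was taken as (B to A)/(A to B).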

[4] = Stability in pH 7.4 deuterated buffer assessed as compound remaining after 8 days by 1H NMR spectroscopy; format: physicochemical; conditions: pH 7.4, 192 h; procedure, shortened: as §2
[5] = Fraction unbound in Alderley Park Han Wistar rat plasma by equilibrium dialysis; format: ADME, cell-free
Procedure, shortened: (§4)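 Equilibrium dialysis from DMSO stock in 10% plasma, either Alderley Park Han Wistar rat plasma or human plasma.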

[6] = Oral bioavailability in dog at 1 mg/kg; format: ADME, organism-based, Canis lupus familiaris; conditions: in vivo
Procedure, shortened: (§5)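 Single IV dose of 0.5 mg/kg and oral dose of 1 mg/kg in rat and dog. Both routes were formulated in 5% DMSO:95% hydroxypropyl β-cyclodextrin (30% w/v), at 1 mL/kg IV and 4 mL/kg PO.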

[7] = Efflux ratio of apparent permeability in human Caco2 cells at 10 uM; format: ADME, cell-based; conditions: Caco-2; procedure, shortened: as §3
[8] = Lipophilicity, log D of the compound at pH 7.4 by shake flask method; format: physicochemical; conditions: buffer
Procedure, shortened: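 Shake-flask measurement of logD at pH 7.4.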

[9] = AUC in dog at 1 mg/kg, po; format: ADME, organism-based, Canis lupus familiaris; conditions: in vivo; procedure, shortened: as §5
[10] = Volume of distribution at steady state in dog at 0.5 mg/kg, iv or 1 mg/kg, po; format: ADME, organism-based, Canis lupus familiaris; conditions: in vivo, read-out: Vdss; procedure, shortened: as §5
[11] = Clearance in rat at 0.5 mg/kg, iv or 1 mg/kg, po; format: ADME, organism-based; conditions: in vivo; procedure, shortened: as §5
[12] = molecular target: T1, Estrogen receptor (Homo sapiens, UniProt P03372); assay: Binding affinity to recombinant human GST-tagged ERalpha LBD expressed in baculovirus-infected insect cells by lantha screen assay
T1 sequence (P03372 whole entry): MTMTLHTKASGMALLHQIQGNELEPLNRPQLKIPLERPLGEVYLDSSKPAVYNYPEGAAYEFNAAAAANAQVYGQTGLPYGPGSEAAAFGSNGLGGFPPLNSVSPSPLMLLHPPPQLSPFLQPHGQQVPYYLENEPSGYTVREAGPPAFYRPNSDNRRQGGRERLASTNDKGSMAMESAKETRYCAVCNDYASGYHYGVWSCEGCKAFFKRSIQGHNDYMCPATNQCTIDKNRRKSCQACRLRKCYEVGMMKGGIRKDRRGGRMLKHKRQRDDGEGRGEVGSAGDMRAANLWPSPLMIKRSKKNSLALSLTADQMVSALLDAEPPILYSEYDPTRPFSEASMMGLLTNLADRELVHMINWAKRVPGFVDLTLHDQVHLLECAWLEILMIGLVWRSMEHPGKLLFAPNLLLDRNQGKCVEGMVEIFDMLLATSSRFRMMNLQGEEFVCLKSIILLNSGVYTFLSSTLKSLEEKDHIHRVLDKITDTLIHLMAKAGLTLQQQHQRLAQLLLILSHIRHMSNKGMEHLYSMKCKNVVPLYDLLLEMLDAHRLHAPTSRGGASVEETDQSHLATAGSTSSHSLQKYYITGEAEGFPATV

[13] = Efflux ratio of apparent permeability in MDCK cells at 10 uM; format: ADME, cell-based, Canis lupus familiaris; conditions: dog; procedure, shortened: as §3
[14] = Volume of distribution at steady state in rat at 0.5 mg/kg, iv or 1 mg/kg, po; format: ADME, organism-based; conditions: in vivo, read-out: Vdss; procedure, shortened: as §5
[15] = Fraction unbound in 10% human plasma by equilibrium dialysis; format: ADME, cell-free; conditions: 10% plasma; procedure, shortened: as §4
[16] = molecular target: Cytochrome P450 2D6 (Homo sapiens, UniProt P10635); assay: Inhibition of CYP2D6 in human liver microsomes; format: ADME
Cytochrome P450 2D6, sequence (P10635 whole entry, canonical isoform): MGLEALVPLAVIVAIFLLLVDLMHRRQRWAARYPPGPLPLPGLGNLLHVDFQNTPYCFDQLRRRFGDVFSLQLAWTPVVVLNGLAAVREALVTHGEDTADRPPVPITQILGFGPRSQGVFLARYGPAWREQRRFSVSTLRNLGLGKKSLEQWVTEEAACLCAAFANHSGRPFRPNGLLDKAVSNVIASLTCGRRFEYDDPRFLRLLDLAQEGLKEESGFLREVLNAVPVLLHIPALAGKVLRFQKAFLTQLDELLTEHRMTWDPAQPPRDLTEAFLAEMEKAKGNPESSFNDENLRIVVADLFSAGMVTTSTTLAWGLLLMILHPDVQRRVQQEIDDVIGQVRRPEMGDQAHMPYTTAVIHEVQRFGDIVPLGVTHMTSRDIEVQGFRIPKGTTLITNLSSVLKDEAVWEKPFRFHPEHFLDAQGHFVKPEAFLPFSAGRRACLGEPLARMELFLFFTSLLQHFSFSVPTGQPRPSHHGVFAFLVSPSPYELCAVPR
Procedure, shortened: (§6)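 High-throughput human liver microsome assay across a panel of five CYP isoforms, giving IC50.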

[17] = AUC in rat at 1 mg/kg, po; format: ADME, organism-based; conditions: in vivo; procedure, shortened: as §5
[18] = Solubility of the compound in phosphate buffer at pH 7.4 after 24 hrs; format: physicochemical
Procedure, shortened: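 Solubility in aqueous phosphate buffer at pH 7.4 after 24 h at 25 °C.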

[19] = Glutathione reactivity in human liver microsomes assessed as GSH trapping ratio of compound to clozapine; format: ADME, Microsome
Procedure, shortened: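 Glutathione trapping in human liver microsomes, expressed as a ratio to clozapine.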

[20] = Half life in rat at 0.5 mg/kg, iv or 1 mg/kg, po; format: ADME, organism-based; conditions: in vivo; procedure, shortened: as §5
[21] = Fraction unbound in dog plasma by equilibrium dialysis; format: ADME, cell-free, Canis lupus familiaris
[22] = Apparent permeability in MDCK cells at 10 uM; format: ADME, cell-based, Canis lupus familiaris; conditions: dog; procedure, shortened: as §3
[23] = Fraction unbound in mouse plasma by equilibrium dialysis; format: ADME, cell-free
[24] = Intrinsic clearance in human hepatocytes assessed per million cells; format: ADME, cell-based, Hepatocyte; conditions: read-out: CLH; procedure, shortened: as §1
[25] = Oral bioavailability in rat at 1 mg/kg; format: ADME, organism-based; conditions: in vivo; procedure, shortened: as §5
[26] = Clearance in dog at 0.5 mg/kg, iv or 1 mg/kg, po; format: ADME, organism-based, Canis lupus familiaris; conditions: in vivo; procedure, shortened: as §5
[27] = Intrinsic clearance in dog hepatocytes assessed per million cells; format: ADME, cell-based, Canis lupus familiaris, Hepatocyte; conditions: read-out: CLH; procedure, shortened: as §1
[28] = Stability in pH 4 deuterated buffer assessed as compound remaining after 8 days by 1H NMR spectroscopy; format: physicochemical; conditions: pH 4, 192 h; procedure, shortened: as §2
[29] = Half life in dog at 0.5 mg/kg, iv or 1 mg/kg, po; format: ADME, organism-based, Canis lupus familiaris; conditions: in vivo; procedure, shortened: as §5
[30] = molecular target: T1, Estrogen receptor; assay: Induction of ERalpha degradation in human MCF7 cells after 18 to 24 hrs by in multiplexed cell assay; format: cell-based
Procedure, shortened: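 MCF-7 cells were kept at 37 °C, 5% CO₂ in phenol red-free RPMI1640 with 5% charcoal-stripped FCS and 2 mmol/L glutamine. Compounds came from 10 mmol/L DMSO stocks.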

[31] = molecular target: Cytochrome P450 2C19 (Homo sapiens, UniProt P33261); assay: Inhibition of CYP2C19 in human liver microsomes; format: ADME; procedure, shortened: as §6
Cytochrome P450 2C19, sequence (P33261 whole entry): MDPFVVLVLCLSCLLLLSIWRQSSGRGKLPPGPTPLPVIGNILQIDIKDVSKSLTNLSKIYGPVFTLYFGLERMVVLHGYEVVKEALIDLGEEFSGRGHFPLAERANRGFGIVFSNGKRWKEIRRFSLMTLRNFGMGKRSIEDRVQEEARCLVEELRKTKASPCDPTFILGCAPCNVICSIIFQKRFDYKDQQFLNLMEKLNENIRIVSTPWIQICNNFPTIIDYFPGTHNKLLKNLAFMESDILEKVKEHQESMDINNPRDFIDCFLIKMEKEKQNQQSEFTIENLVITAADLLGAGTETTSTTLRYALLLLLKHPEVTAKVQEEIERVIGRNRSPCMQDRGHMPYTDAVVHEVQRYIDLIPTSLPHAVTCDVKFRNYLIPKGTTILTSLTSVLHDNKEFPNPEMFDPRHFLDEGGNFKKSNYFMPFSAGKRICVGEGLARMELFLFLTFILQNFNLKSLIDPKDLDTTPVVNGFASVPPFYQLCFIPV

[32] = molecular target: T2, Cytochrome P450 1A2 (Homo sapiens, UniProt P05177); assay: Inhibition of CYP1A2 in human liver microsomes; format: ADME; procedure, shortened: as §6
T2 sequence (P05177 whole entry): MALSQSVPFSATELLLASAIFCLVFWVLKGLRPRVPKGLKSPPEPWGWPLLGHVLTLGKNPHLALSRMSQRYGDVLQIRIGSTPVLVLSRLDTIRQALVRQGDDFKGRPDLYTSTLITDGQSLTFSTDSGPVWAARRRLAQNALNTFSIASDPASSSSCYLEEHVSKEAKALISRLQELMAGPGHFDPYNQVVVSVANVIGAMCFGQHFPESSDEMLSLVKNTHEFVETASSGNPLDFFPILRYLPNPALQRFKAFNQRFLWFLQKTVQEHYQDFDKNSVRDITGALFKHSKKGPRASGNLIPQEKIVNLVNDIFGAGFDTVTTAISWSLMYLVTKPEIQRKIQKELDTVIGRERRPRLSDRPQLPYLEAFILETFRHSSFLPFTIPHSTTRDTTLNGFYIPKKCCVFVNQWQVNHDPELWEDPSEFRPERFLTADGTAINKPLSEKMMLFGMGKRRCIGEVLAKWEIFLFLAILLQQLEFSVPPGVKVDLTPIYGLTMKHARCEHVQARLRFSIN

- hepatocyte CLint [1]: 18 µL/min/1e6 cells
- Stability [2]: Stable
- Papp at 10 µM [3]: 6.2 ×10⁻⁶ cm/s
- Stability [4]: Stable
- fraction unbound [5]: 0.022
- bioavailability [6]: 45%
- efflux ratio at 10 µM [7]: 2.2
- logD [8]: 2.5
- AUC [9]: 6.6 µM·h
- Vd [10]: 0.36 L/kg
- clearance [11]: 32 mL/min/kg
- IC50 [12]: 1 nM
- efflux ratio at 10 µM [13]: 1.7
- Vd [14]: 1 L/kg
- fraction unbound [15]: 0.0092
- IC50 [16]: > 30000 nM
- AUC [17]: 0.21 µM·h
- solubility at 24 h [18]: 810 µM (≈ 358 µg/mL)
- Ratio [19]: < 0.04
- half-life [20]: 1.3 h
- fraction unbound [21]: 0.0087
- Papp at 10 µM [22]: 8.4 ×10⁻⁶ cm/s
- fraction unbound [23]: 0.012
- hepatocyte CLint [24]: 5 µL/min/1e6 cells
- bioavailability [25]: 51%
- clearance [26]: 2.8 mL/min/kg
- hepatocyte CLint [27]: 9.6 µL/min/1e6 cells
- Stability [28]: Stable
- half-life [29]: 6.8 h
- IC50 [30]: 1 nM
- IC50 [31]: > 30000 nM
- IC50 [32]: > 30000 nM
Structure (SMILES): COc1cc(/C=C/C(=O)O)ccc1[C@@H]1c2ccc3[nH]ncc3c2C[C@@H](C)N1CC(C)(F)F
